Our source for the inhibition, Activity and Kd values is ChEMBL document CHEMBL1147089, “Protein protein interaction inhibition (2P2I) combining high throughput and virtual screening: Application to the HIV-1 Nef protein” (Proc Natl Acad Sci U S A, 2007).

In data set [1] the test system is COS-7. Kind of data set: Inhibition of HIV1 Nef-SH3Hck interaction in COS7 cells at 20 uM after 36 hrs by mammalian two-hybrid assay. The following applies: Human immunodeficiency virus 1. Type of data set: cell-based. The procedure, abridged:
(§1)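 Firefly luciferase reports interaction, Renilla luciferase (from GAL4–SH3Hck construct) normalizes transfection and viability; inhibition from reduced LucFF:LucRN ratio. Dose series 2–32 μM; screening at 20 μM.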

The nature of data set [2]: Toxicity against african green monkey COS7 cells assessed as cell viability upto 100 uM. Format: cell-based. As to conditions: chlorocebus aethiops, cos-7.
The nature of data set [3]: Binding affinity to HIV1 Nef by isothermal titration calorimetry method. Set-up: species or system Human immunodeficiency virus 1. Put shortly: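 Nef57–205 dialyzed in ITC buffer (20 mM Hepes pH 7.0, 100 mM NaCl, 5% DMSO), 15–25 μM in cell; inhibitor 300–400 μM in same buffer (DMSO 5%) injected 10–15 μl every 300 s at 25°C; heat of dilution into buffer alone subtracted; apparent KD from titration.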

The test system of data set [4] is Human immunodeficiency virus 1. Briefly: Reduction of HIV1 Nef-mediated MHC class 1 down regulation in human PBMC after 3 hrs.
The test system of data set [5] is Human immunodeficiency virus 1. Briefly: Reduction of HIV1 Nef-SH3Hck protein interaction at 0.1 uM by GST pull-down method.
The subject of data set [6] is Human immunodeficiency virus 1. Kind of data set: Reduction in HIV1 Nef-mediated CD4 down regulation in human PBMC after 3 hrs.
Data set [7] concerns COS-7. Kind of data set: Reduction of HIV1 Nef-SH3Hck protein interaction in COS7 cells assessed as reduction of LucFF:LucRN ratio at 32 uM after 36 hrs by mammalian two-hybrid assay. Type of data set: cell-based. Also noted: scale not given: the % may be the effect or the level left. The following applies: Human immunodeficiency virus 1. The procedure, abridged: as §1
In data set [8] the target is T1, DNA-binding protein inhibitor ID-1 (Homo sapiens) (UniProt P41134).
T1 sequence (whole entry): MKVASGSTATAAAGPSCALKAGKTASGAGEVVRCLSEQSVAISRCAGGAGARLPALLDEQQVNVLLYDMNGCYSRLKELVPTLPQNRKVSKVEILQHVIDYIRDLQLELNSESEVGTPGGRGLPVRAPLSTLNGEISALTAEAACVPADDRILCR
Kind of data set: Reduction of Id-MyoD interaction in COS7 cells at 32 uM after 36 hrs by mammalian two-hybrid assay. Type of data set: cell-based. Set-up: scale not given: the % may be the effect or the level left. As to conditions: COS-7. Put shortly: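 Specificity counterscreen: Id–MyoD mammalian two-hybrid in COS7 cells, compounds at 2, 4, 8, 16, 32 μM for 36 h; read-out as normalized firefly:Renilla luciferase ratio.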

Calls of active or inactive are those of the source. The rule behind the calls is not given here.

By inhibition is commonly meant how much of the control response was suppressed. In data set [1], `c1ccc(/C(=N/Nc2nc3ccccc3s2)c2ccccn2)cc1.c1ccc(/C(=N\Nc2nc3ccccc3s2)c2ccccn2)cc1` came in with an inhibition of 57.2%.

In turn, `Cc1cc(OCc2nc(N)nc(N)c2-c2ccc(Cl)c(Cl)c2)ccc1[N+](=O)[O-]` registered an inhibition in data set [1] of 57.5%.

`O=C(O)CCC(=O)c1ccc2ccc3cccc4ccc1c2c34`: the inhibition in data set [1] was found to be 58.4%.

As a reminder, the Kd is a measure of binding affinity in units of concentration. In data set [1], `CC(C)(C)c1ccc(OCC(=O)Nc2cccc(C(=O)O)c2)cc1` registered an inhibition of 75%. In addition, the Activity entry in data set [2] is “Non-toxic”. In data set [3], this compound showed a Kd of 980 nM.

In the case of `CC(C)(C)c1ccc(OC(=O)Nc2ccc(O)c(C(=O)O)c2)cc1`, the Activity entry is “Dose-dependent effect” in data set [4], 77% in data set [7], “Non-toxic” in data set [2] and 17% in data set [8]. In data set [5], the result was Active. Besides, the outcome in data set [6] was inactive. The same compound gave an inhibition in data set [1] of 73.4%. In data set [3], this compound came in with a dissociation constant (Kd) of 1800 nM.

In data set [1], `O=C(O)CCCc1ccc2ccc3ccccc3c2c1` showed an inhibition of 63.2%. Binding in data set [3] was put at a Kd of 6700 nM.

Take `CN(C)c1ccc2nc3c(C(=O)O)cc(=O)c(O)c-3oc2c1`: the inhibition in data set [1] is 80.4%. The compound further yielded a Kd in data set [3] of 1300 nM.

In data set [1], `COc1cc2ccccc2c2cc([N+](=O)[O-])oc12` returned an inhibition of 53.8%. In addition, the Kd in data set [3] is 11000 nM.
